Laboratory results as given in ChEMBL document CHEMBL1124062, “Structure-affinity relationships of arylquinolizines at alpha-adrenoceptors” (J Med Chem, 1988).
pKi: −log10 of the molar value.

Tests used:
[1] = target: T1, Alpha-1A adrenergic receptor (Bos taurus, UniProt P18130); assay: Affinity to alpha-1 adrenergic receptor by the displacement of [3H]-prazosin from calf cerebral cortex membranes; format: tissue-based
T1 sequence (P18130 whole entry): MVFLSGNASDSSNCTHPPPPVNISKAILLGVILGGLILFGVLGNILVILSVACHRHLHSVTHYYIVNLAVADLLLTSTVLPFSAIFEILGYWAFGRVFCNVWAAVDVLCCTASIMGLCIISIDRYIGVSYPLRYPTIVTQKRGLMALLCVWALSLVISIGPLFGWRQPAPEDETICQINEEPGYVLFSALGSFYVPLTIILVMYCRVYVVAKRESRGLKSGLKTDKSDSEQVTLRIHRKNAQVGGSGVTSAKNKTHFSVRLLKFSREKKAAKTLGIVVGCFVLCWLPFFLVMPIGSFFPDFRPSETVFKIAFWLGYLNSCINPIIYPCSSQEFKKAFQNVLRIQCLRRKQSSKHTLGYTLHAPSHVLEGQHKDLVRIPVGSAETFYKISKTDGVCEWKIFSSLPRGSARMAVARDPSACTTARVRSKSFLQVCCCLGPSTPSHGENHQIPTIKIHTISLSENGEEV
In short: (§1)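 Membranes from calf cerebral cortex as the receptor source. Alpha1 sites labelled with [3H]prazosin and alpha2 sites with [3H]clonidine. Affinity measured as displacement of each radioligand.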

[2] = Selectivity expressed as the ratio of Ki of [3H]prazosin to Ki of [3H]-clonidine
[3] = target: T2, Alpha-2A adrenergic receptor (Bos taurus, UniProt Q28838); assay: Affinity to alpha-2 adrenergic receptor by the displacement of [3H]clonidine from calf cerebral cortex membranes; format: tissue-based; in short: as §1
T2 sequence (Q28838 whole entry): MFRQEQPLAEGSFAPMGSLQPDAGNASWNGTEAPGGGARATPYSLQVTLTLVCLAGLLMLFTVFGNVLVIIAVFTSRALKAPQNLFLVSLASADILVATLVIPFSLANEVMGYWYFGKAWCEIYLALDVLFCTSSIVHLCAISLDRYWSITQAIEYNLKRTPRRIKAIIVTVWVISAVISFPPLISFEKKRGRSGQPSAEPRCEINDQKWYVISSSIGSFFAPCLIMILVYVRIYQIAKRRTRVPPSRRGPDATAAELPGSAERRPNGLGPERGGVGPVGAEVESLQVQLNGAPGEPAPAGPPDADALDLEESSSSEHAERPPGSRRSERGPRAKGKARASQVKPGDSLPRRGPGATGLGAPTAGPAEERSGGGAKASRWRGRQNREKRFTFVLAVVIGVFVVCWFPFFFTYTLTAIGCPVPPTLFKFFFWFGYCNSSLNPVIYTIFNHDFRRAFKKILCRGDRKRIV

[4] = Partition coefficient (logD) (octanol/phosphate buffer); format: physicochemical
In short: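 Shake-flask partition between octanol and pH 7.4 phosphate buffer of ionic strength 0.1 as the aqueous phase. Compound level in each phase read by UV absorption.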

[5] = target: T1, Alpha-1A adrenergic receptor; assay: Compound was evaluated for log 1/Ki at alpha-1 adrenergic receptor; details: read-out: Log 1/Ki (converted); in short: as §1
[6] = target: T2, Alpha-2A adrenergic receptor; assay: Compound was evaluated for log 1/Ki at alpha-2 adrenergic receptor; details: read-out: Log 1/Ki (converted); in short: as §1

Row | Compound | pKi [1] | Selectivity [2] | pKi [3] | logD [4] | Ki [5] | Ki [6]
1 | c1ccc2c3c(oc2c1)C1CCCCN1CC3 (stereo not drawn) | 6.96 | 6.8 | 7.79 | 1.8 | 110 nM | 16.2 nM
2 | Nc1nc2c(s1)CCN1CCCCC21 (stereo not drawn) | 5.55 | 8 | 6.46 | 0.39 | 2820 nM | 347 nM
3 | c1cnc2c(c1)CCN1CCCCC21 (stereo not drawn) | 5.49 | 1.6 | 5.70 | 0.39 | 3240 nM | 2000 nM
4 | c1[nH]nc2c1CCN1CCCCC21 (stereo not drawn) | 4.62 | 2.5 | 5.02 | 0.16 | 24000 nM | 9550 nM
5 | c1ccc2c3c([nH]c2c1)C1CCCCN1CC3 (stereo not drawn) |  |  |  | 1.83 |  | 
6 | c1cnc2[nH]c3c(c2c1)CCN1CCCCC31 (stereo not drawn) | 6.27 | 0.8 | 6.18 | 0.16 | 537 nM | 661 nM
7 | c1cc2c(s1)C1CCCCN1CC2 (stereo not drawn) | 5.96 | 5.6 | 6.71 | 1.51 | 1100 nM | 195 nM
8 | c1ccc2c3c(sc2c1)C1CCCCN1CC3 (stereo not drawn) | 7.79 | 3.7 | 8.37 | 2.09 | 16.2 nM | 4.27 nM
